Experiment [1] has as its system Human immunodeficiency virus 1. Kind of experiment: Antiviral activity against wild type HIV1 assessed as inhibitory effect on virus producing cells at 10 uM by cell based inhibition assay. It is filed as functional. The method, boiled down:
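Late-stage single-round assay: compound at 10 μM was added to the medium of virus-producing cells 5 h after transfection and incubated 48 h. Pseudotyped virus from the supernatant then infected SupT1 cells for 48 h. Luciferase in the newly infected cells gave percent inhibition. Quadruplicate.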

In experiment [2] the target is Human immunodeficiency virus type 1 protease (Human immunodeficiency virus 1, UniProt Q72874). Kind of experiment: Inhibition of recombinant HIV1 protease measured assessed as hydrolysis of fluorogenic substrate by FRET assay. The essentials:
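Wild-type HIV-1 protease activity was read by FRET. Each assay was run in triplicate. IC50 values are means (±1 standard deviation) from three independent experiments.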

The target of experiment [3] is T1, Human immunodeficiency virus type 1 reverse transcriptase (Human immunodeficiency virus 1, UniProt Q72547). Kind of experiment: Inhibition of HIV-1BH10 reverse transcriptase expressed in Escherichia coli assessed as polymerization by one-step real time RT-PCR assay. Background: In qPCR the cycle at which signal appears reflects the starting amount.
In experiment [4] the test system is Human immunodeficiency virus 1. Kind of experiment: Antiviral activity against wild type HIV1 assessed as inhibitory effect on virus infected cells at 10 uM by cell based inhibition assay. It is filed as functional. The method, boiled down:
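Single-round assay of the early stage: SupT1 cells were first infected with pseudotyped HIV-1, then exposed to compound at 10 μM for 48 h. Luciferase activity was measured and expressed as percent inhibition.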

Experiment [5] addresses T1, Human immunodeficiency virus type 1 reverse transcriptase. Kind of experiment: Inhibition of HIV-1 NL4-3 reverse transcriptase expressed in Escherichia coli assessed as polymerization by one-step real-time RT-PCR assay.
For experiment [6], the system named is Human immunodeficiency virus 1. Kind of experiment: Antiviral activity against wild type HIV1 infected in human SupT1 cells assessed as inhibitory effect at 100 nM by cell based inhibition assay. The format is functional. The note with it: Human immunodeficiency virus 1, SUP-T1. The essentials: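 1×10^6 SupT1 cells were infected with HIV-1 NL4-3 by spin infection, with 10 µg/mL polybrene and test agent at 100 nM present during infection. Activity is expressed as percent inhibition of viral growth.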

Molecules are shown by their SMILES.

For the molecule `CC(C)CN(C[C@@H](O)[C@H](Cc1ccccc1)NC(=O)O[C@H]1CO[C@H]2OCC[C@H]21)S(=O)(=O)c1ccc(N)cc1`, in experiment [1], the inhibition at 10 µM worked out at 30.8%.

`COc1ccc(S(=O)(=O)N(CC(C)C)C[C@@H](O)[C@H](Cc2ccccc2)NCc2cc(=O)oc3cc(O)ccc23)cc1`: in experiment [1], the inhibition at 10 µM is 88.8%. Besides, in experiment [2], the IC50 turned out to be 0.053 µM.

In the case of `COc1ccc(S(=O)(=O)N(CC(C)C)C[C@@H](O)[C@H](Cc2ccccc2)NC(=O)Oc2c3occc3cc3ccc(=O)oc23)cc1`, the results for the 50% inhibitory concentration (IC50) in experiment [2] and in experiment [3] were 0.12 µM and over 1000 µM, respectively.

Take `COc1ccc(S(=O)(=O)N(CC(C)C)C[C@@H](O)[C@H](Cc2ccccc2)NC(=O)c2cc3ccc(OC)cc3oc2=O)cc1`: the IC50 is 0.0467 µM in experiment [2] and 370 µM in experiment [5]. For the same molecule, the inhibition at 10 µM in experiment [4] was determined as 8.28%.

Regarding `CC(C)CN(C[C@@H](O)[C@H](Cc1ccccc1)NC(=O)c1cc2ccc(O)cc2oc1=O)S(=O)(=O)c1ccc(N)cc1`, the IC50 amounted to 0.0277 µM in experiment [2] and 554 µM in experiment [5]. In experiment [4], the inhibition at 10 µM stood at 27%.

For `CC(C)CN(C[C@@H](O)[C@H](Cc1ccccc1)NC(=O)Oc1c2occc2cc2ccc(=O)oc12)S(=O)(=O)c1ccc([N+](=O)[O-])cc1`, the results for the IC50 in experiment [2] and in experiment [3] were 1.53 µM and over 1000 µM, respectively.

As for `COc1ccc(S(=O)(=O)N(CC(C)C)C[C@@H](O)[C@H](Cc2ccccc2)NC(=O)Cc2cc(=O)oc3cc(O)ccc23)cc1`, the inhibition at 10 µM in experiment [1] was determined as 82.9%. The 50% inhibitory concentration (IC50) is 0.00162 µM in experiment [2] and 459 µM in experiment [5]. In experiment [6], the inhibition at 0.1 µM was 45.5%.

`CC(C)CN(C[C@@H](O)[C@H](Cc1ccccc1)NC(=O)Cc1cc(=O)oc2cc(N(C)C)ccc12)S(=O)(=O)c1ccc([N+](=O)[O-])cc1`: the results for the IC50 in experiment [2] and in experiment [3] were 0.276 µM and over 1000 µM, respectively. In experiment [4], the inhibition at 10 µM was determined as 14.7%.

Turning to `CC(C)CN(C[C@@H](O)[C@H](Cc1ccccc1)NC(=O)c1cc2ccccc2oc1=O)S(=O)(=O)c1ccc(N)cc1`, the values for the 50% inhibitory concentration (IC50) in experiment [2] and in experiment [5] were 0.156 µM and 75.3 µM, respectively. In addition, the inhibition at 10 µM in experiment [4] is 1.34%.

For the molecule `CC(C)CN(C[C@@H](O)[C@H](Cc1ccccc1)NCc1cc(=O)oc2cc(O)ccc12)S(=O)(=O)c1ccc([N+](=O)[O-])cc1`, the inhibition at 10 µM in experiment [1] was determined as 73.2%. Further, the half-maximal inhibitory concentration (IC50) in experiment [2] worked out at 0.14 µM.

`CC(C)CN(C[C@@H](O)[C@H](Cc1ccccc1)NC(=O)c1cc2ccccc2oc1=O)S(=O)(=O)c1ccc([N+](=O)[O-])cc1`: the IC50 in experiment [2] was 0.298 µM; in experiment [3], over 1000 µM. Moreover, the inhibition at 10 µM in experiment [4] came out at 27.1%.

As to `COc1ccc2c(CC(=O)N[C@@H](Cc3ccccc3)[C@H](O)CN(CC(C)C)S(=O)(=O)c3ccc([N+](=O)[O-])cc3)cc(=O)oc2c1`, the IC50 was determined as 0.0558 µM in experiment [2] and 373 µM in experiment [5]. In addition, the inhibition at 10 µM in experiment [4] is 43.7%.

For the molecule `CC(C)CN(C[C@@H](O)[C@H](Cc1ccccc1)NC(=O)c1cc2ccc(O)cc2oc1=O)S(=O)(=O)c1ccc([N+](=O)[O-])cc1`, the inhibition at 10 µM in experiment [1] was found to be 74%; in experiment [4] it was 91%. Moreover, the IC50 in experiment [2] stood at 0.0621 µM; in experiment [5] it was 189 µM.

Consider `COc1ccc(S(=O)(=O)N(CC(C)C)C[C@@H](O)[C@H](Cc2ccccc2)NC(=O)c2cc3ccc(O)cc3oc2=O)cc1`, for which the 50% inhibitory concentration (IC50) in experiment [2] is 0.0395 µM; in experiment [5], 421 µM. In experiment [4], the inhibition at 10 µM was determined as 12.3%.

`CC(C)CN(C[C@@H](O)[C@H](Cc1ccccc1)NC(=O)Cc1cc(=O)oc2cc(O)ccc12)S(=O)(=O)c1ccc([N+](=O)[O-])cc1`: the inhibition at 10 µM in experiment [1] came out at 73.4%; in experiment [4], 3.91%. In addition, the concentration for half-maximal inhibition (IC50) in experiment [2] was 0.0111 µM; in experiment [5], 367 µM.

Take `COc1ccc(S(=O)(=O)N(CC(C)C)C[C@@H](O)[C@H](Cc2ccccc2)NC(=O)c2ccc3oc(=O)ccc3c2)cc1`: the inhibition at 10 µM in experiment [1] turned out to be 99.5%; in experiment [4], 1.26%. In addition, the 50% inhibitory concentration (IC50) in experiment [2] came to 0.00184 µM; in experiment [5] it was 597 µM.

As to `CC(C)CN(C[C@@H](O)[C@H](Cc1ccccc1)NC(=O)c1ccc2oc(=O)ccc2c1)S(=O)(=O)c1ccc([N+](=O)[O-])cc1`, the inhibition at 10 µM in experiment [1] was 98.5%. The IC50 in experiment [2] is 0.0026 µM; in experiment [3], over 1000 µM.

Take `CC(C)CN(C[C@@H](O)[C@H](Cc1ccccc1)NC(=O)Cc1cc(=O)oc2cc(N(C)C)ccc12)S(=O)(=O)c1ccc(N)cc1`: the figures for the IC50 in experiment [2] and in experiment [5] were 0.0751 µM and 572 µM, respectively. In addition, the inhibition at 10 µM in experiment [4] was 18.4%.

Regarding `COc1ccc(S(=O)(=O)N(CC(C)C)C[C@@H](O)[C@H](Cc2ccccc2)NC(=O)Oc2ccc3c(C)cc(=O)oc3c2)cc1`, the figures for the IC50 in experiment [2] and in experiment [3] were 0.16 µM and over 1000 µM, respectively.

Turning to `COc1ccc2cc(C(=O)N[C@@H](Cc3ccccc3)[C@H](O)CN(CC(C)C)S(=O)(=O)c3ccc(N)cc3)c(=O)oc2c1`, the half-inhibitory concentration (IC50) stood at 0.102 µM in experiment [2] and 706 µM in experiment [5]. In addition, the inhibition at 10 µM in experiment [4] was 23.2%.

Regarding `CC(C)CN(C[C@@H](O)[C@H](Cc1ccccc1)NC(=O)c1ccc2oc(=O)ccc2c1)S(=O)(=O)c1ccc(N)cc1`, the inhibition at 10 µM was found to be 98.7% in experiment [1] and 5.61% in experiment [4]. The half-inhibitory concentration (IC50) was determined as 0.0004 µM in experiment [2] and 398 µM in experiment [5].

Turning to `COc1ccc2c(CC(=O)N[C@@H](Cc3ccccc3)[C@H](O)CN(CC(C)C)S(=O)(=O)c3ccc(N)cc3)cc(=O)oc2c1`, the IC50 in experiment [2] came out at 0.0154 µM; in experiment [5] it was 411 µM. Further, the inhibition at 10 µM in experiment [4] turned out to be 7.72%.

Consider `CC(C)CN(C[C@@H](O)[C@H](Cc1ccccc1)NC(=O)Cc1cc(=O)oc2cc(O)ccc12)S(=O)(=O)c1ccc(N)cc1`, for which the inhibition at 10 µM in experiment [1] stood at 17.9%. The IC50 in experiment [2] is 0.0379 µM; in experiment [3], over 1000 µM.

`COc1ccc(S(=O)(=O)N(CC(C)C)C[C@@H](O)[C@H](Cc2ccccc2)NC(=O)Cc2cc(=O)oc3cc(N(C)C)ccc23)cc1`: the IC50 was 0.211 µM in experiment [2] and 355 µM in experiment [5]. The inhibition at 10 µM in experiment [4] amounted to 43.8%.

Consider `COc1ccc2cc(C(=O)N[C@@H](Cc3ccccc3)[C@H](O)CN(CC(C)C)S(=O)(=O)c3ccc([N+](=O)[O-])cc3)c(=O)oc2c1`, for which the half-inhibitory concentration (IC50) in experiment [2] was 0.221 µM; in experiment [3], over 1000 µM. In experiment [4], the inhibition at 10 µM was 0.45%.

In the case of `COc1ccc(S(=O)(=O)N(CC(C)C)C[C@@H](O)[C@H](Cc2ccccc2)NC(=O)Cc2cc(=O)oc3cc(OC)ccc23)cc1`, the half-inhibitory concentration (IC50) stood at 0.0155 µM in experiment [2] and 242 µM in experiment [5]. Besides, in experiment [4], the inhibition at 10 µM came to 17.7%.

For the molecule `Cc1cc(=O)oc2cc(OC(=O)N[C@@H](Cc3ccccc3)[C@H](O)CN(CC(C)C)S(=O)(=O)c3ccc([N+](=O)[O-])cc3)ccc12`, the IC50 was 1.02 µM in experiment [2] and over 1000 µM in experiment [3].

In the case of `COc1ccc(S(=O)(=O)N(CC(C)C)C[C@@H](O)[C@H](Cc2ccccc2)NC(=O)c2cc3ccccc3oc2=O)cc1`, the half-inhibitory concentration (IC50) was found to be 0.0728 µM in experiment [2] and 474 µM in experiment [5]. Besides, the inhibition at 10 µM in experiment [4] worked out at 44.8%.

Consider `O=C1Nc2ccc(Cl)cc2[C@@](C#CC2CC2)(C(F)(F)F)O1` [EFAVIRENZ], for which the inhibition at 10 µM in experiment [1] worked out at 100%.

As to `Cc1ccnc2c1NC(=O)c1cccnc1N2C1CC1` [NEVIRAPINE], the inhibition at 0.1 µM in experiment [6] is 77%.

A word on the inhibition: it is how much of the control response was suppressed. Usually IC50 stands for the point on the concentration scale where inhibition reaches its midpoint.

Source of the values: ChEMBL document CHEMBL4680127, “Rational design and Structure-Activity relationship of coumarin derivatives effective on HIV-1 protease and partially on HIV-1 reverse transcriptase” (Eur J Med Chem, 2020).
